Series [1] deals with T1, 3-dehydroquinate synthase (Escherichia coli K-12, UniProt P07639).
T1 sequence (P07639 whole entry): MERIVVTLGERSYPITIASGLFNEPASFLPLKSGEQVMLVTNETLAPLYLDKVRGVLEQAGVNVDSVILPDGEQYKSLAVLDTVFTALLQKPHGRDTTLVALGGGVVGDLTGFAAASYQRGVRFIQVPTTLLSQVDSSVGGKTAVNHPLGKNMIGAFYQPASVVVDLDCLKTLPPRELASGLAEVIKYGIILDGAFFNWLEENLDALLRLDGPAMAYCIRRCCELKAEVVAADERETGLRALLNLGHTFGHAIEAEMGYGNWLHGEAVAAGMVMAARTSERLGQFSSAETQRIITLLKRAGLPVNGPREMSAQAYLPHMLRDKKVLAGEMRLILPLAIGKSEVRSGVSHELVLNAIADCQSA
The experiment in a line: Inhibition constant for binding to Co2+ form of 3-dehydroquinate synthase (DHQ) purified from Escherichia coli. Put shortly: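 E. coli DHQ synthase, Co2+ form, purified with […] in all buffers from lysis onward. Assayed at rt in 50 mM MOPS pH 7.5 with […], 10 mM NAD+, 1 unit dehydroquinase, varied DAHP and inhibitor; 0.024 units enzyme added last. A234 increase followed. Ki from Dixon plots, or as half the I50 x-intercept at DAHP = Km ([…]).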

Series [2] concerns the target T1, 3-dehydroquinate synthase. The experiment in a line: Inhibition constant for binding to Zn2+ form of 3-dehydroquinate synthase (DHQ) purified from Escherichia coli. The essentials:
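E. coli DHQ synthase, Zn2+ form, purified with 75 mM ZnSO4 replacing CoCl2 in all buffers. Assayed at rt in 50 mM MOPS pH 7.5 with […] mM NAD+, 1 unit dehydroquinase, varied DAHP and inhibitor; 0.024 units enzyme added last. A234 increase followed. Ki from Dixon plots, or as half the I50 x-intercept at DAHP = Km ([…]).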

Substrate in series [3]: Oc1ccccc1O
In words: Kinetics expressed as Michaelis-Menten constant against Zn2+ form of 3-dehydroquinate synthase purified from Escherichia coli. Put shortly:
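Zn2+-form enzyme from E. coli, purified with ZnSO4 replacing CoCl2 in every buffer from cell lysis onward. Coupled assay in 50 mM MOPS pH 7.5 with ZnSO4, NAD+, dehydroquinase (1 unit) and varying DAHP substrate. Equilibrated at rt, then started with 0.024 units synthase. Absorbance increase at 234 nm monitored. Initial rates from linear least-squares fits.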

Substrate in series [4]: Oc1ccccc1O
The experiment in a line: Kinetics expressed as Michaelis-Menten constant against Co2+ form of 3-dehydroquinate synthase purified from Escherichia coli. The essentials:
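Co2+-form enzyme from E. coli, with CoCl2 in all buffers from lysis through purification. Coupled assay in 50 mM MOPS pH 7.5 with CoCl2, NAD+, dehydroquinase (1 unit) and varying DAHP substrate. Equilibrated at rt, then started with 0.024 units synthase. Absorbance rise at 234 nm followed over time. Initial rates taken from linear least-squares fits of progress curves.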

In general, Ki refers to the equilibrium dissociation constant of an inhibitor or competing ligand from its target. Usually Km stands for the concentration of substrate that gives half-maximal velocity.

For the molecule `O=P(O)(O)CCc1cccc(O)c1O`, the Ki in series [1] came out at 200 µM; in series [2], 90 µM.

For the molecule `O=C(O)c1ccc(O)c(O)c1` [PROTOCATECHUIC ACID], the Ki in series [1] is 44 µM; in series [2], 65 µM.

Turning to `O=C(O)c1cc(O)c(O)c(CCP(=O)(O)O)c1`, the Ki in series [1] was 5 µM; in series [2], 1.7 µM.

For `O=C(O)c1cc(O)c(O)c(CP(=O)(O)O)c1`, the Ki in series [1] amounted to 21 µM; in series [2] it was 0.35 µM.

Consider `Oc1ccccc1O` [CATECHOL], for which the Ki in series [1] was determined as 880 µM; in series [2], 630 µM.

B1: 3-dehydroquinate synthase (Escherichia coli K-12), P07639 (protein)
chain: MERIVVTLGERSYPITIASGLFNEPASFLPLKSGEQVMLVTNETLAPLYLDKVRGVLEQAGVNVDSVILPDGEQYKSLAVLDTVFTALLQKPHGRDTTLVALGGGVVGDLTGFAAASYQRGVRFIQVPTTLLSQVDSSVGGKTAVNHPLGKNMIGAFYQPASVVVDLDCLKTLPPRELASGLAEVIKYGIILDGAFFNWLEENLDALLRLDGPAMAYCIRRCCELKAEVVAADERETGLRALLNLGHTFGHAIEAEMGYGNWLHGEAVAAGMVMAARTSERLGQFSSAETQRIITLLKRAGLPVNGPREMSAQAYLPHMLRDKKVLAGEMRLILPLAIGKSEVRSGVSHELVLNAIADCQSA
Regarding B1, the figures for the Km in series [3] and in series [4] were 16 µM and 18 µM, respectively.
